Source: ChEMBL document CHEMBL4354819, “Discovery of Novel Small Molecule Dual Inhibitors Targeting Toll-Like Receptors 7 and 8” (J Med Chem, 2019)
Calls of active or inactive are those of the source. No cut-off for these calls is given here.

What was measured:
THP-1 = test: Inhibition of IFN mediated immune response in human THP1 cells assessed as inhibition of 3p-hpRNA-induced RIG1 signalling pathway at 20 uM incubated for 16 hrs by luciferase assay; type: functional, cell-based
Procedure, shortened: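 THP1-Dual monocytes carrying Lucia luciferase and SEAP reporters were stimulated with 3p-hpRNA (RIG-I agonist) or Y-form dsDNA G3-YSD (cGAS agonist), with or without compound. Secreted Lucia luciferase luminescence was measured as the type I IFN read-out. Mean ± s.d., n = 3 independent experiments.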

[1] = molecular target: Toll-like receptor 7 (Mus musculus) (UniProt P58681); test: Inhibition of endogenous mouse TLR7 in mouse RAW264.7 cells assessed as resiquimod-induced NO production at < 5 uM incubated for 18 to 24 hrs
Chain of Toll-like receptor 7 (Mus musculus) (P58681 whole entry, looked up): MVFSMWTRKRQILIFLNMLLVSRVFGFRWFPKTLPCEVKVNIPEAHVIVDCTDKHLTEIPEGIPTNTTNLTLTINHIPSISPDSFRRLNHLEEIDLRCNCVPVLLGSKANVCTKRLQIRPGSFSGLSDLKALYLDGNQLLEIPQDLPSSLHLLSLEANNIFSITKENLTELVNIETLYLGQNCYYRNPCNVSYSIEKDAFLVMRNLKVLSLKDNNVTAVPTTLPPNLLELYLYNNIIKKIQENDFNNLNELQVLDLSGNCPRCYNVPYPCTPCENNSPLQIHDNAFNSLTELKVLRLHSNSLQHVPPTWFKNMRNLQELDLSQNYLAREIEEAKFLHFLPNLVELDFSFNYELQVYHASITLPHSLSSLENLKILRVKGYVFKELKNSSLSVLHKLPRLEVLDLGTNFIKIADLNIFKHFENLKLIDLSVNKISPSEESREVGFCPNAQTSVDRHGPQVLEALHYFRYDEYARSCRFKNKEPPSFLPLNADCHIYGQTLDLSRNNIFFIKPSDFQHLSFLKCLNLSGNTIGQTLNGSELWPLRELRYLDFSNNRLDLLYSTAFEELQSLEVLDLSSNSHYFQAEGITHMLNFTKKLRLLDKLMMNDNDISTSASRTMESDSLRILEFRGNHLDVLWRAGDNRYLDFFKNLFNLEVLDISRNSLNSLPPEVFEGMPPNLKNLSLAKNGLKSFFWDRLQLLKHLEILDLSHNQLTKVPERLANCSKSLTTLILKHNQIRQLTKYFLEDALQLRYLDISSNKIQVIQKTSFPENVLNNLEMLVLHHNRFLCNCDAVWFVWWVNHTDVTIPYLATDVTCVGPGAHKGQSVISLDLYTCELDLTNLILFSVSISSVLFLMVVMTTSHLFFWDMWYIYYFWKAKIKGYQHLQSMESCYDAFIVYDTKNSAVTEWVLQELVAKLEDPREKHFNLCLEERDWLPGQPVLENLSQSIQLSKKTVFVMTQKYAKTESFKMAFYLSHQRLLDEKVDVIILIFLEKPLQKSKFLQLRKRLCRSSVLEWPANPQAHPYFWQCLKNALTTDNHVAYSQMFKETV

[2] = molecular target: T1, Toll-like receptor 7 (Homo sapiens) (UniProt Q9NYK1); test: Inhibition of human TLR7 expressed in HEK293 cells assessed as reduction in resiquimod-induced NFkappaB production at 5 to 20 uM incubated for 16 hrs by quanti-blue SEAP assay; type: cell-based
T1 sequence (whole entry): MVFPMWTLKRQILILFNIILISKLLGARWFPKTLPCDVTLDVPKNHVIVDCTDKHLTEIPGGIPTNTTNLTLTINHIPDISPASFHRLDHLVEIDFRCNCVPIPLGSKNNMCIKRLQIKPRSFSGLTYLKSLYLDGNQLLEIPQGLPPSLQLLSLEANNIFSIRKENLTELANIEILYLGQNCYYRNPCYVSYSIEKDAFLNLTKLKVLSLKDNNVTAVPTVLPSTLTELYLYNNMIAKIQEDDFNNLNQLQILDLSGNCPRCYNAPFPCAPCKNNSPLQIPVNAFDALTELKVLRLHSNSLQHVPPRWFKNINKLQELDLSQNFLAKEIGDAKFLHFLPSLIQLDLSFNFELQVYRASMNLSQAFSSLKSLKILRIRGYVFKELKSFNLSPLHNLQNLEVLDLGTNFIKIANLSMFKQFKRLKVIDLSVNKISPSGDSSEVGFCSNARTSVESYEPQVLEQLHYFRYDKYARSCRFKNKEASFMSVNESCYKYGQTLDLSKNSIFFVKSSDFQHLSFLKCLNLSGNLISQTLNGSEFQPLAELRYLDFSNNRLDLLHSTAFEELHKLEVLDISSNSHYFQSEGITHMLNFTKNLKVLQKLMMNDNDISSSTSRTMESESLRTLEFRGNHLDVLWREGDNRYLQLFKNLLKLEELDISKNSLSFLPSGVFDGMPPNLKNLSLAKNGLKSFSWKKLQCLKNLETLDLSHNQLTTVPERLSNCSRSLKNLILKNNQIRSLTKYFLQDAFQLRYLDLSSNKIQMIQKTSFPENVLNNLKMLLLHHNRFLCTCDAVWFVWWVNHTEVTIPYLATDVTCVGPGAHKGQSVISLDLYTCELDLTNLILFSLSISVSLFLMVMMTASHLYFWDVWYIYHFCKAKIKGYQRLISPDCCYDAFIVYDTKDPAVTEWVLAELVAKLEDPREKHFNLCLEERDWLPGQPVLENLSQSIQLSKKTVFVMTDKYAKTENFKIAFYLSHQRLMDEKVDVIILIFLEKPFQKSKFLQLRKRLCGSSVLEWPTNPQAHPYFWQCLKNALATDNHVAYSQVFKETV
Procedure, shortened: (§1)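 Selectivity panel in stably transfected HEK 293-Blue cells, each overexpressing one human TLR with an inducible SEAP reporter. Agonists: Pam3CSK4 (TLR1/2), Pam2CSK4 (TLR2/6), poly(I:C) (TLR3), LPS (TLR4), R848 (TLR7/8), ODN 2006 (TLR9). Cells were exposed to compound for 16 h. Activity = (raw − untreated)/(ligand + solvent − untreated), with ligand + solvent set as 100%.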

[3] = molecular target: T1, Toll-like receptor 7 (Homo sapiens); test: Inhibition of human TLR7 expressed in HEK293 cells assessed as reduction in R848-induced NFkappaB production incubated for 16 hrs by quanti-blue SEAP assay; type: cell-based
Procedure, shortened: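 HEK 293-Blue cells stably expressing hTLR7 or hTLR8 with an inducible SEAP reporter were incubated 16 h with compound under 1 µg/mL R848 stimulation. SEAP was read at 620 nm. Data were normalized to the R848 control, and IC50 was taken from concentration-response curves. […] Mean ± s.d., n = 3 independent experiments.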

[4] = molecular target: T2, Toll-like receptor 9 (Homo sapiens) (UniProt Q9NR96); test: Inhibition of human TLR9 expressed in HEK293 cells assessed as reduction in ODN-2006-induced NFkappaB production at 1.5 uM incubated for 16 hrs by quanti-blue SEAP assay; type: cell-based; procedure, shortened: as §1
T2 sequence (whole entry): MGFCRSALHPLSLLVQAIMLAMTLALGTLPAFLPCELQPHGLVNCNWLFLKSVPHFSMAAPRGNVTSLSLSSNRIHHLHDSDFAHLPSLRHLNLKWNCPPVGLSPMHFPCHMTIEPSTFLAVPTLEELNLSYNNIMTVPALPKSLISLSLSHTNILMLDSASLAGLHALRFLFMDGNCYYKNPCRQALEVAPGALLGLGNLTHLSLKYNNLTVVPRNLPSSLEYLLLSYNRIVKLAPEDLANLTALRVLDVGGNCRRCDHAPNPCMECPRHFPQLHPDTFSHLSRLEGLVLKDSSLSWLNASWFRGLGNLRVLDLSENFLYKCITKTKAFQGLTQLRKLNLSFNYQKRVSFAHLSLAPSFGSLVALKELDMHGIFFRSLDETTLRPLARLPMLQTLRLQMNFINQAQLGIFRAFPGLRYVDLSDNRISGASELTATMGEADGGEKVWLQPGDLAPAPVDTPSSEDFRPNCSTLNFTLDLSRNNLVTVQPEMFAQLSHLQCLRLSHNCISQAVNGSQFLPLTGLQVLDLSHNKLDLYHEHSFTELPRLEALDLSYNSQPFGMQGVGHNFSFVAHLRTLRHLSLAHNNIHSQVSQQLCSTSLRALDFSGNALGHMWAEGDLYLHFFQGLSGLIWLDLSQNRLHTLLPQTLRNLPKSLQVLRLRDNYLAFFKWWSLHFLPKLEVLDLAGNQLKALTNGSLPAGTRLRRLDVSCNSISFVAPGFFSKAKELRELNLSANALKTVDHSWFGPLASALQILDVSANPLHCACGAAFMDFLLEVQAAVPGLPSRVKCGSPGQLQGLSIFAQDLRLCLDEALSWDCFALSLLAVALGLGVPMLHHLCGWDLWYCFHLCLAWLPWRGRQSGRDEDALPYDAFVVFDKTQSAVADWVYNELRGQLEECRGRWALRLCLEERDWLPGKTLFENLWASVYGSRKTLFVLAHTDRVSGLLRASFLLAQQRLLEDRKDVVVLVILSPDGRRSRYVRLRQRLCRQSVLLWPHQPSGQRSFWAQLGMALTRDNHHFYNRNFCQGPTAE

[5] = molecular target: Toll-like receptor 3 (Homo sapiens) (UniProt O15455); test: Inhibition of human TLR3 expressed in HEK293 cells assessed as reduction in poly(I:C)-induced NFkappaB production at 1.5 to 5 uM incubated for 16 hrs by quanti-blue SEAP assay; type: cell-based; procedure, shortened: as §1
Chain of Toll-like receptor 3 (Homo sapiens) (O15455 whole entry): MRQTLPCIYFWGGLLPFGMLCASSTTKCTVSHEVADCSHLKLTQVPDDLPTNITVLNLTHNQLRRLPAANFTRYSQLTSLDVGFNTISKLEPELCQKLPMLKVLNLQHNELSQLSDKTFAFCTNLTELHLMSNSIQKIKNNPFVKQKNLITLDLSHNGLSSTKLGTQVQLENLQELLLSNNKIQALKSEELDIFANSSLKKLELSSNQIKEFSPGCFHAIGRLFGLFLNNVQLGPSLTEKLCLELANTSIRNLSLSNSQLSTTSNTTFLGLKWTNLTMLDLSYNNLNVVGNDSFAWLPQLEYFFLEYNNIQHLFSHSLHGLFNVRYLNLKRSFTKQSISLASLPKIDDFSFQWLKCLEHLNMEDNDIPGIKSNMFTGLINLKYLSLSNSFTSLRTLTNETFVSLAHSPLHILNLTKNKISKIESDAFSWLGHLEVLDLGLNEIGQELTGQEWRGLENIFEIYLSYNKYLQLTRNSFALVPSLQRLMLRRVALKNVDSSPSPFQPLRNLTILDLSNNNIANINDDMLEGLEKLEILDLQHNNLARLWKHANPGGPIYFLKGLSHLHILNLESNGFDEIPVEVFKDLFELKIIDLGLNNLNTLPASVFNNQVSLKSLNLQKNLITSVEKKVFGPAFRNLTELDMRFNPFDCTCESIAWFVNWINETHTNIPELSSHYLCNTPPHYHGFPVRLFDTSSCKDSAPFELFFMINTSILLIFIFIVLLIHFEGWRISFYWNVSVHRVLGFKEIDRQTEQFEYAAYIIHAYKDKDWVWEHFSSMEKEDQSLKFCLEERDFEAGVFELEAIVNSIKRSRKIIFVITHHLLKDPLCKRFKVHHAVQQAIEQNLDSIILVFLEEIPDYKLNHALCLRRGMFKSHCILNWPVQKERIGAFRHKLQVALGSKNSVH

Structure (SMILES): O=[N+]([O-])c1c(I)cccc1Oc1ccc(-c2nnco2)cc1
- inhibition (THP-1): Active
- inhibition [1]: inactive

Structure (SMILES): O=C(Nc1ccc(Oc2cncc(C(F)(F)F)c2)cc1)c1c(F)cccc1Cl
- inhibition [2]: Active

Structure (SMILES): O=C(Nc1ccc(Oc2cc(C(F)(F)F)cc(C(F)(F)F)c2)cc1)c1c(F)cccc1Cl
- inhibition [3]: Dose-dependent effect
- inhibition [4]: inactive
- inhibition [5]: inactive
